Legend:
[1] = molecular target: Muscarinic acetylcholine receptor M3 (Homo sapiens) (UniProt P20309); assay: Displacement of [3H] N-methylscopolamine from recombinant human M3 receptor expressed in CHOK1 cell membranes at 10 uM after 120 mins by scintillation counting method relative to control
Procedure, shortened: (§1)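 Single-concentration screen at 10 μM in an outsourced profiling panel of 68 GPCRs, ion channels and transporters. Activity read out as percent inhibition of specific radioligand binding.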

[2] = molecular target: Beta-1 adrenergic receptor (Homo sapiens) (UniProt P08588); assay: Displacement of [125I] cyanopindolol from full length human recombinant beta1 receptor expressed in CHOK1 cell membranes at 10 uM after 120 mins by scintillation counting method relative to control; procedure, shortened: as §1
[3] = species: Rattus norvegicus; assay: Displacement of [35S] ATP-alphaS from Wistar rat brain P2Y receptor at 10 uM measured after 60 mins by scintillation counting method relative to control; procedure, shortened: as §1
[4] = molecular target: Mu-type opioid receptor (Homo sapiens) (UniProt P35372); assay: Displacement of [3H] diprenorphine from recombinant human mu opioid receptor expressed in CHOK1 cell membranes at 10 uM after 60 mins by scintillation counting method relative to control; procedure, shortened: as §1
[5] = molecular target: Adenosine receptor A2a (Homo sapiens) (UniProt P29274); assay: Displacement of [3H] CGS-21680 from full length human recombinant A2a receptor expressed in HEK293 cell membranes at 10 uM after 90 mins by scintillation counting method relative to control; procedure, shortened: as §1
[6] = Brain to plasma partition coefficient, Kp of the compound in Sprague-Dawley rat at 0.2 to […], iv administered as cassette dose measured at […] post dose by LC-MS/MS analysis; type: ADME, organism-based; conditions: brain and plasma
[7] = molecular target: Metabotropic glutamate receptor 6 (Homo sapiens, UniProt O15303); assay: Positive allosteric modulation of human mGlu6 receptor expressed in HEK cells assessed as increase in glutamate-induced calcium flux incubated for 142 secs followed by glutamate addition measured after 120 secs by Fluo4-AM dye based fluorescence assay; type: functional, cell-based
[8] = molecular target: Estrogen receptor (Homo sapiens) (UniProt P03372); assay: Displacement of [3H] estradiol from full length human recombinant ERalpha receptor expressed in Sf9 insect cells at 10 uM after 120 mins by scintillation counting method relative to control
[9] = species: Rattus norvegicus; assay: Displacement of [3H] Idazoxan from imidazoline I2 receptor in Wistar rat brain membranes at 10 uM after 30 mins by scintillation counting method relative to control; type: cell membranes; conditions: Membrane; procedure, shortened: as §1
[10] = Brain to plasma partition coefficient, Kp of the compound in C57BL/6 mouse at 10 mg/kg, ip measured after 60 mins by LC-MS/MS analysis; type: ADME, organism-based; conditions: brain and plasma
Procedure, shortened: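 Mice given 10 mg/kg IP; time course out to 6 h with nonserial sampling of plasma and brain at each time point; Kp from brain/plasma levels.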

[11] = species: Homo sapiens; assay: Displacement of [125I] epibatidine from human nAChR expressed in IMR32 cell membranes at 10 uM after 60 mins by scintillation counting method relative to control; procedure, shortened: as §1
[12] = molecular target: Interleukin-1 receptor type 1 (Mus musculus) (UniProt P13504); assay: Inhibition of mouse IL-1 receptor at 10 uM relative to control
Procedure, shortened: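 Single-concentration screen at 10 μM within a commercial lead-profiling panel of 68 GPCRs, ion channels and transporters. Activity read as percent inhibition of specific radioligand binding to each target.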

Chain of Beta-1 adrenergic receptor (Homo sapiens) (P08588 whole entry, looked up): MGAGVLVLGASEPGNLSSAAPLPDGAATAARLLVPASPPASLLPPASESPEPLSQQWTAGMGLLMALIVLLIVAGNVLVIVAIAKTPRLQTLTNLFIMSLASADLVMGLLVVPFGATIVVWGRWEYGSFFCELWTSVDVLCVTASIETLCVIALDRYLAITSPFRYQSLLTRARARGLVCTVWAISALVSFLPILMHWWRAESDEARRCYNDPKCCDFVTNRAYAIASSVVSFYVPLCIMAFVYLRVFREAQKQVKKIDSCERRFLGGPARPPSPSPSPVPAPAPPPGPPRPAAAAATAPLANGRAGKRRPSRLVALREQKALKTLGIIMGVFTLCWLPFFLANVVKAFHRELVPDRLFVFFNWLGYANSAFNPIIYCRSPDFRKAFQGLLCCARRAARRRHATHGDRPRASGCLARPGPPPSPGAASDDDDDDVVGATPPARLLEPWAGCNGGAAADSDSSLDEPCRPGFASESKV
Chain of Estrogen receptor (Homo sapiens) (P03372 whole entry): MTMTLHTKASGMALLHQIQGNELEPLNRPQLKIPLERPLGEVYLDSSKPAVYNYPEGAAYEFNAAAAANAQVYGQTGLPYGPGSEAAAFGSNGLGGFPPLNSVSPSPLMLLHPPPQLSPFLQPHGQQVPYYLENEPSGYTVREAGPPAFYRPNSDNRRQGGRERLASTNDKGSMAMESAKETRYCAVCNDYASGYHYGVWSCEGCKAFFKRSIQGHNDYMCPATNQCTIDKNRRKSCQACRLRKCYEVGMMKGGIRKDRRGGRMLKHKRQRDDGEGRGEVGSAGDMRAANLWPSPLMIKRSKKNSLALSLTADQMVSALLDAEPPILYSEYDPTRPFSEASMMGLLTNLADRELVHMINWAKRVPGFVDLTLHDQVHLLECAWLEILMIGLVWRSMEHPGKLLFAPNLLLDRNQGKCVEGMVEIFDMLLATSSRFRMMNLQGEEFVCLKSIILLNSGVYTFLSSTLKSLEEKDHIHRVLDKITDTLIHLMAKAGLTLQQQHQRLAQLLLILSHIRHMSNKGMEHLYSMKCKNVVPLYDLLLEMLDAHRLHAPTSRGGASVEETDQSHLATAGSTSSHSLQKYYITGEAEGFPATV
Chain of Interleukin-1 receptor type 1 (Mus musculus) (P13504 whole entry): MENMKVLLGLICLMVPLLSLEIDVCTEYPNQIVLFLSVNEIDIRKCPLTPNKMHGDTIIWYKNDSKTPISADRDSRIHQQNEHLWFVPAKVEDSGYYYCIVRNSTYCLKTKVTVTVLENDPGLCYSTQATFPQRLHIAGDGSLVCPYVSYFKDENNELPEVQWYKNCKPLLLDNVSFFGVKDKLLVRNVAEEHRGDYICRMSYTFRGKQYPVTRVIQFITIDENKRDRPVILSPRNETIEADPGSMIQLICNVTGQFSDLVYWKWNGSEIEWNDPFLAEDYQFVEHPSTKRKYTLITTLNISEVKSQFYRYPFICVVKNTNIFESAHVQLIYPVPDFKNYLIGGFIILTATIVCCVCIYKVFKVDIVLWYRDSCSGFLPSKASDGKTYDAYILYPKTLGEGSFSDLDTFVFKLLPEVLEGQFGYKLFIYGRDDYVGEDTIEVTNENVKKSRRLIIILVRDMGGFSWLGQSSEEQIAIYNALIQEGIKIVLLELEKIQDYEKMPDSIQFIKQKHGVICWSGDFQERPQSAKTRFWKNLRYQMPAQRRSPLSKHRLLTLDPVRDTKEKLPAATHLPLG
Chain of Adenosine receptor A2a (Homo sapiens) (P29274 whole entry): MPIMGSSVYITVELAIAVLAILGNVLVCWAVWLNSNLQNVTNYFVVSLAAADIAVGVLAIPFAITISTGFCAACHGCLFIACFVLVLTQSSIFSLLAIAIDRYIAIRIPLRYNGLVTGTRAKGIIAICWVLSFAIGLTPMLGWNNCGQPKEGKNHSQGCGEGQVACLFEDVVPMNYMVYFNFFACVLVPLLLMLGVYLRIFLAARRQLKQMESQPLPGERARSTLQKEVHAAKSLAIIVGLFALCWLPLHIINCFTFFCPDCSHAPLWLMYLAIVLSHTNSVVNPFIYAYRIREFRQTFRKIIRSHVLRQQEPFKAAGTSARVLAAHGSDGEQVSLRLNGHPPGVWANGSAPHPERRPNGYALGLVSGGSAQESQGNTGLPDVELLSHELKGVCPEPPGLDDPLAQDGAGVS
Chain of Metabotropic glutamate receptor 6 (O15303 whole entry): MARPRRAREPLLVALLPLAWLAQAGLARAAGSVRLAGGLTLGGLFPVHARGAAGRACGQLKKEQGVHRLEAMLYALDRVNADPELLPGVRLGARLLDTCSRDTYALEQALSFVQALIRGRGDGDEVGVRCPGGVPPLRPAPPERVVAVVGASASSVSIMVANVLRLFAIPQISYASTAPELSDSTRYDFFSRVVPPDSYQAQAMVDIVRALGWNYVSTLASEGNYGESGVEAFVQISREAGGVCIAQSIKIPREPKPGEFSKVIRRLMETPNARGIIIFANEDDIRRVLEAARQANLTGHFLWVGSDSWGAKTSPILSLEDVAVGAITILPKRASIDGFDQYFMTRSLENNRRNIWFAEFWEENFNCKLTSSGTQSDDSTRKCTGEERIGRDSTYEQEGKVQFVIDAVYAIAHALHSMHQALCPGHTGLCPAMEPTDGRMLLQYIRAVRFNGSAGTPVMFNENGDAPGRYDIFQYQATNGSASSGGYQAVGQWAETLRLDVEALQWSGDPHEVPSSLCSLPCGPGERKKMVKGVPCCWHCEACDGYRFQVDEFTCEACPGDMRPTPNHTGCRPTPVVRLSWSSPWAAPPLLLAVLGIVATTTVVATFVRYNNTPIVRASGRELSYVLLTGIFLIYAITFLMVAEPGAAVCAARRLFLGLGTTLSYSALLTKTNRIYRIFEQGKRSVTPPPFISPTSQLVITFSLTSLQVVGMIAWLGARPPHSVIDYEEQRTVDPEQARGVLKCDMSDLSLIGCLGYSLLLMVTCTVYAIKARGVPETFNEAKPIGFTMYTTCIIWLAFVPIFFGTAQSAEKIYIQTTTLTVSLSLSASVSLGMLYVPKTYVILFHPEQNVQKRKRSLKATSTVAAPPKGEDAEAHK
Chain of Muscarinic acetylcholine receptor M3 (Homo sapiens) (P20309 whole entry, looked up): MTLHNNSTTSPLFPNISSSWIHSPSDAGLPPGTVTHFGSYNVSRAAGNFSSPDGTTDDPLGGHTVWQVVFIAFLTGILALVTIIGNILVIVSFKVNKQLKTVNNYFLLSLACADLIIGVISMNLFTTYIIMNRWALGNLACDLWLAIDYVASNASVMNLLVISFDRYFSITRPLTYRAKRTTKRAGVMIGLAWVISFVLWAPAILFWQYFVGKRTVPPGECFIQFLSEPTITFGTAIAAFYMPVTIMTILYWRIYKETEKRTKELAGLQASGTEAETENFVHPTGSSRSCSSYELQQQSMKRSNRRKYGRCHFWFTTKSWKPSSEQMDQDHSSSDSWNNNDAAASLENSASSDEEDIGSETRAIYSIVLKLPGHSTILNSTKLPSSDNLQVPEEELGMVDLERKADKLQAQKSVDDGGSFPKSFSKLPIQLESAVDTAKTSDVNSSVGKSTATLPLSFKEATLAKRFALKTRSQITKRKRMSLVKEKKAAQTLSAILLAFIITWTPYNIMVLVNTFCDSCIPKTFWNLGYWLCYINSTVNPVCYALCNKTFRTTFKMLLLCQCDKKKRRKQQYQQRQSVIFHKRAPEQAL
Chain of Mu-type opioid receptor (Homo sapiens) (P35372 whole entry): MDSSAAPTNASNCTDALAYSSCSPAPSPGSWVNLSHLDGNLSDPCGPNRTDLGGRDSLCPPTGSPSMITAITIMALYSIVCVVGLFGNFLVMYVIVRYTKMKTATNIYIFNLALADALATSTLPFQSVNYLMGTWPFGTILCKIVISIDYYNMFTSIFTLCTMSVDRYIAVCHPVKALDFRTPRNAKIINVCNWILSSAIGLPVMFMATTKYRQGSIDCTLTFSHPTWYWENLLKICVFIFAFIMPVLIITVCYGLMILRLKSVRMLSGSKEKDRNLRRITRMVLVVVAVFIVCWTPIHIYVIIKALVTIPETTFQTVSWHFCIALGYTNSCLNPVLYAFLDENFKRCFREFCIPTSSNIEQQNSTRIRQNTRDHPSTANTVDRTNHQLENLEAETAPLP

Compound: COc1ccc(-c2c(C)nn3c(C(F)(F)F)cc(C)nc23)c(F)c1F
- inhibition [1]: < 50%
- inhibition [2]: < 50%
- inhibition [3]: < 50%
- inhibition [4]: < 50%
- inhibition [5]: < 50%
- Kp at […] [6]: 4.3
- EC50 [7]: > 10 µM
- inhibition [8]: < 50%
- inhibition [9]: < 50%
- Kp at 1 h [10]: 2.1
- inhibition [11]: < 50%
- inhibition [12]: < 50%
